This is an account of results in ChEMBL document CHEMBL1136357, “2-arylaminothiazoles as high-affinity corticotropin-releasing factor 1 receptor (CRF1R) antagonists: synthesis, binding studies and behavioral efficacy” (Bioorg Med Chem Lett, 2003).

A word on the Ki: it is the equilibrium dissociation constant of an inhibitor or competing ligand from its target. The low end stands for tighter binding, the high end for weaker binding. The bioavailability is dose-corrected exposure relative to a reference, in per cent. By CL/F is commonly meant clearance divided by bioavailability, as obtained after extravascular dosing. The clearance is a measure of how efficiently the substance is removed, as volume per time. Low readings indicate inefficient removal, high ones efficient removal. As usually defined, the AUC is concentration integrated over time. A lower AUC goes with low exposure. As usually defined, the half-life is the time in which the quantity being followed falls by half. A word on the Inhibition: it is the share of the control response that was lost under treatment. A lower Inhibition goes with little suppression.

Series [1] addresses T1, Corticotropin-releasing factor receptor 1 (Homo sapiens, UniProt P34998).
T1 sequence (P34998 whole entry): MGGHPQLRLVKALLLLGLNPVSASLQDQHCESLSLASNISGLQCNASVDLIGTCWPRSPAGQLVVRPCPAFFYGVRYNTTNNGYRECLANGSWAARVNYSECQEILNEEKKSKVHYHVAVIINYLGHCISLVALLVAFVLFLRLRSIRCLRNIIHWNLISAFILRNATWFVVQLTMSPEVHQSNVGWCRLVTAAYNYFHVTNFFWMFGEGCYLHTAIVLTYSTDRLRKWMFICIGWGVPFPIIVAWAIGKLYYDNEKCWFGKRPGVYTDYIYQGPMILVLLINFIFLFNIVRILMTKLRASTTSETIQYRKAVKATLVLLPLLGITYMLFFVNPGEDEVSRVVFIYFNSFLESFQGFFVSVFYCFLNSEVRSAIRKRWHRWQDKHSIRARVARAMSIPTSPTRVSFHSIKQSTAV
The experiment in a line: Binding affinity by displacement of [125I]Tyr-o-CRF from human corticotropin releasing factor receptor 1 expressed in IMR-32 human neuroblastoma cell. (In a radioligand displacement assay an active substance lowers the binding of a labelled ligand.)

Series [2] can be described thus: Ratio in brain to that of rat plasma for 2 hr after peroral administration at 10 mg/kg. The series is classed as ADME, organism-based. The arrangement: dose 10 mg/kg, route oral. As to conditions: po, read-out: B/P. The gist of the method:
(§1)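 Rats were given the HCl salt at 10 mg/kg orally, and at 5 mg/kg intravenously in the same study. […] Half-life, clearance, volume of distribution and oral bioavailability (F) were derived from the same study.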

Series [3] is described as follows: Oral bioavailability in rat after peroral administration at 10 mg/kg. The series is classed as ADME, organism-based. To be noted: in vivo. The gist of the method:
as §1

A short description of series [4]: Oral bioavailability in rat after […]. It counts as ADME, organism-based. To be noted: in vivo.
Series [5] is described as follows: Plasma clearance in rat after peroral administration at 10 mg/kg concentration. It counts as ADME, organism-based. The gist of the method: as §1
Series [6] concerns Rattus norvegicus. The series can be described thus: Volume distribution in rat after peroral administration at 10 mg/kg. The series is classed as ADME, organism-based. Also noted: dose 10 mg/kg, route oral. To be noted: in vivo, po. The gist of the method:
as §1

Series [7] in a line: Plasma clearance in rat after intravenous administration at 5 mg/kg concentration.
Series [8] has as its system Rattus norvegicus. The experiment in a line: Area under curve in rat plasma for 0-4 hr after peroral administration at 10 mg/kg. As to conditions: in vivo, po.
Series [9] concerns Rattus norvegicus. The series can be described thus: Area under curve in rat plasma for 0-4 hr after peroral administration at 10 mg/kg. It counts as ADME, organism-based. Also noted: time < 4 hr, dose 10 mg/kg, route oral. As to conditions: in vivo, po. The gist of the method: as §1
The nature of series [10]: Half-life in rat after peroral administration at 10 mg/kg concentration. It counts as ADME, organism-based. As to conditions: in vivo. The gist of the method: as §1
The test system of the next series is IMR-32. The series can be described thus: Compound was tested for its ability to inhibit CRF stimulatedcAMP production in IMR-32 cells. The series is classed as functional, Homo sapiens.
Series [11] can be described thus: Half-life in rat after intravenous administration at 5 mg/kg concentration. As to conditions: in vivo.
The nature of series [12]: Ratio in brain to that of rat plasma for 2 hr after […]. It counts as ADME, organism-based. Also noted: route oral. To be noted: po, read-out: B/P.
Series [13] concerns Rattus norvegicus. The series can be described thus: Volume distribution in rat after intravenous administration at 5 mg/kg. To be noted: in vivo.

With `CCCN(CC1CC1)C(=O)c1sc(Nc2c(Cl)cc(Cl)cc2Cl)nc1C(F)(F)F`, the affinity in series [1] corresponds to a Ki of 31000 nM.

In series [1], `CCCN(Cc1sc(Nc2c(C)cc(C)cc2Br)nc1C(F)(F)F)CC1CC1` showed a Ki of 21 nM.

Regarding `CCN(CC)C(=O)c1sc(Nc2c(Cl)cc(Cl)cc2Cl)nc1C`, in [1], the affinity, expressed as Ki, was 5000 nM.

The molecule `CCCN(Cc1sc(Nc2c(C)cc(C)cc2Cl)nc1C(F)(F)F)CC1CC1` yielded a Ki in series [1] of 23 nM.

Regarding `CCCN(CCC)C(=O)c1sc(Nc2c(Cl)cc(Cl)cc2Cl)nc1C`, the Ki in series [1] stood at 820 nM.

In the case of `CCCN(Cc1sc(Nc2c(Br)cc(C)cc2Br)nc1C(F)(F)F)CC1CC1`, in [1], the affinity corresponds to a Ki of 28 nM.

Turning to `CCCN(CC1CC1)C(=O)c1sc(Nc2c(Cl)cc(Cl)cc2Cl)nc1CC`, the Ki in [1] came out at 11000 nM.

`COCCN(CCOC)C(=O)c1sc(Nc2c(Cl)cc(Cl)cc2Cl)nc1C` returned a Ki in series [1] of 51000 nM.

Molecule `CCN(CCOC)C(=O)c1sc(Nc2c(Cl)cc(Cl)cc2Cl)nc1C` displayed a Ki in series [1] of 16000 nM.

Molecule `CCCN(CC1CC1)c1nc(C)nc(Nc2c(Cl)cc(Cl)cc2Cl)c1Cl` came in with a Ki in [1] of 20 nM.

In the case of `CCCN(Cc1sc(N(CC)c2ccc(C(C)C)cc2Br)nc1C(F)(F)F)CC1CC1`, the affinity in series [1] corresponds to a Ki of 56 nM.

In turn, `CCCN(Cc1sc(Nc2ccc(OC)cc2OC)nc1C(F)(F)F)CC1CC1` returned a Ki in series [1] of 5100 nM. Against the preceding molecule, the Ki is about 91-fold higher.

`CCCN(Cc1sc(Nc2c(Cl)cc(Cl)cc2Cl)nc1C(F)(F)F)CC1CC1`: the Kp at 2 h in series [2] and in series [12] was 2 each time. For the same molecule, the bioavailability in series [3] and in series [4] was 9% throughout. In [5], this molecule registered a CL/F of 16 mL/min/kg. Further, the Vd in the series with Rattus norvegicus [6] and in the series with Rattus norvegicus [13] was 1.1 L/kg throughout. The molecule further yielded a clearance in series [7] of 16 mL/min/kg. Also, the AUC in the series with Rattus norvegicus [8] and in the series on Rattus norvegicus [9] was 1730 ng·h/mL throughout. For the same molecule, the half-life in series [10] and in [11] was 7.6 h throughout. Also, in the series on IMR-32, the Inhibition came to 90%.

With `CCCN(Cc1sc(Nc2c(C)cc(Cl)cc2C)nc1C(F)(F)F)CC1CC1`, in [1], the Ki turned out to be 73 nM.

Regarding `CCCN(Cc1sc(Nc2ccc(C(C)C)cc2Br)nc1C(F)(F)F)CC1CC1`, in [1], the affinity corresponds to a Ki of 2900 nM.

`CCCN(CC1CC1)C(=O)c1sc(Nc2c(Cl)cc(Cl)cc2Cl)nc1C` came in with a Ki in [1] of 360 nM.

`CCCN(Cc1sc(N(C)c2c(C)cc(C)cc2Cl)nc1C(F)(F)F)CC1CC1`: the Ki in [1] came out at 100 nM.

As to `CCCN(Cc1sc(Nc2c(C)cc(C)cc2C)nc1C(F)(F)F)CC1CC1`, the Ki in [1] was found to be 60 nM.

For the molecule `CCCN(Cc1sc(Nc2c(C)cc(Cl)cc2Cl)nc1C(F)(F)F)CC1CC1`, in series [1], the Ki is 16 nM.

In series [1], `CCCN(Cc1sc(Nc2c(Cl)cc(C(F)(F)F)cc2Cl)nc1C(F)(F)F)CC1CC1` had a Ki of 28 nM.

Turning to `CCCN(Cc1sc(Nc2c(CC)cccc2CC)nc1C(F)(F)F)CC1CC1`, the Ki in series [1] was greater than 40000 nM.

Regarding `CCCN(Cc1sc(Nc2c(Br)cc(Br)cc2Br)nc1C(F)(F)F)CC1CC1`, in series [1], the Ki was 7.8 nM.

Take `CCCN(Cc1sc(N(CC)c2c(C)cc(C)cc2Cl)nc1C(F)(F)F)CC1CC1`: the affinity in series [1] corresponds to a Ki of 67 nM. Against the preceding molecule, the Ki is about 8.6-fold higher.
